Measured values from ChEMBL document CHEMBL1121898, “Potential antiestrogens. Synthesis and evaluation of mammary tumor inhibiting activity of 1,2-dialkyl-1,2-bis(3'-hydroxyphenyl)ethanes” (1981).
The source made the active and inactive calls.

Columns and labels:
Rattus norvegicus [1] = species: Rattus norvegicus; experiment: Percent unchanged tumor size of DMBA-induced hormone-dependent mammary carcinoma tumors in rats at 9 mg; assay type: functional
[2] = biological target: T1, Estrogen receptor (Mus musculus) (UniProt O08537+P19785); experiment: Estrogenic activity in uterotrophic test in mice at 1500 ug; assay type: functional
How it was run: (§1)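 Uterine growth stimulation in immature female NMRI mice, 20 days old (14.5 ± 1.2 g), 10 per group. Test compound in 0.1 mL olive oil was given sc daily for 3 days. Uteri were excised 24 h after the final injection and weighed. Effect is reported as mean ± SD.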

Rattus norvegicus [3] = species: Rattus norvegicus; experiment: Complete remission of DMBA-induced hormone-dependent mammary carcinoma tumors in ovariectomised rats; assay type: functional
How it was run: (§2)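 Female SD rats bearing DMBA-induced, hormone-dependent mammary adenocarcinoma, with at least one tumor >140 mm², were grouped in tens. Dosing was sc per kg body weight: a single dose daily Monday–Thursday and a double dose Friday. Ovariectomy served as the comparison arm. Complete remission was defined as a tumor no longer palpable. Body weight and tumor area changes were also recorded.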

[4] = biological target: T1, Estrogen receptor (Mus musculus); experiment: Inhibitory activity in mouse uterine weight test at 500 ug; assay type: functional
How it was run: (§3)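 Immature female NMRI mice, 20 days old (14.5 ± 1.2 g), in random groups of 10. They received sc injections daily for 3 days of 0.1 mL olive oil containing test compound, with estrone 0.1 μg given to stimulate uterine growth. Uteri were removed 24 h after the last injection and weighed (mean ± SD). Result is percent inhibition of the estrone-stimulated uterine weight gain.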

[5] = biological target: T1, Estrogen receptor (Mus musculus); experiment: Inhibitory activity in mouse uterine weight test at 0.1 ug; assay type: functional
How it was run: (§4)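 Antiuterotrophic (Dorfman) assay in immature 20-day-old female NMRI mice, groups of 10. Uterine growth was stimulated with estrone (0.1 μg) and the test compound was given alongside it, sc daily for 3 days in 0.1 mL olive oil. Uteri were taken 24 h after the last dose. Uterine weight is reported as means ± SD and inhibition as % of the estrone-stimulated response.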

[6] = biological target: T1, Estrogen receptor (Mus musculus); experiment: Antiestrogenic activity in uterotrophic test in mice at 500 ug; assay type: functional
How it was run: (§5)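 Immature female NMRI mice, 20 days old (14.5 ± 1.2 g), randomly grouped 10 per group. Each received a daily sc injection for 3 days of 0.1 mL olive oil solution containing test compound, together with estrone to stimulate uterine growth. Uteri were removed 24 h after the last injection and weighed. Results are reported as % inhibition of the estrone-stimulated uterine weight gain, mean ± SD.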

[7] = biological target: T1, Estrogen receptor (Mus musculus); experiment: Inhibitory activity in mouse uterine weight test at 50 ug; assay type: functional; how it was run: as §4
Rattus norvegicus [8] = species: Rattus norvegicus; experiment: Percent unchanged tumor size of DMBA-induced hormone-dependent mammary carcinoma tumors in rats at 4.5 mg; assay type: functional
Rattus norvegicus [9] = species: Rattus norvegicus; experiment: Progression of DMBA-induced hormone-dependent mammary carcinoma tumors in rats at 4.5 mg; assay type: functional
[10] = biological target: T1, Estrogen receptor (Mus musculus); experiment: Antiestrogenic activity in uterotrophic test in mice at 50 ug; assay type: functional; how it was run: as §5
Rattus norvegicus [11] = species: Rattus norvegicus; experiment: Percent change in DMBA-induced hormone-dependent mammary carcinoma tumor area at 9 mg after 28 days; assay type: functional
How it was run: (§6)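 DMBA-induced, hormone-dependent mammary adenocarcinoma in SD rats. Rats bearing at least one tumor >140 mm² were placed in groups of ten. Compound was given sc as a single dose (mg/kg) daily Monday–Thursday and a double dose on Friday. Tumors were counted at the start and as new tumors; responses were scored as complete remission (not palpable), partial remission (≥50% reduction), no change or progression. Tumor area and body weight were recorded as % change.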

Rattus norvegicus [12] = species: Rattus norvegicus; experiment: Progression of DMBA-induced hormone-dependent mammary carcinoma tumors in rats at 9 mg; assay type: functional
Rattus norvegicus [13] = species: Rattus norvegicus; experiment: Progression of DMBA-induced hormone-dependent mammary carcinoma tumors in rats at 2.25 mg; assay type: functional
Rattus norvegicus [14] = species: Rattus norvegicus; experiment: Final number of DMBA-induced hormone-dependent mammary carcinoma tumors in rats at 2.25 mg; assay type: functional
How it was run: (§7)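 Sprague-Dawley rats carrying DMBA-induced, hormone-dependent mammary adenocarcinoma, at least one tumor >140 mm², were placed in groups of ten. Compounds were given sc, with doses in mg/kg: a single daily dose Monday to Thursday and a double dose on Friday. Ovariectomy served as a comparator group. New tumors arising during the test were counted.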

[15] = biological target: T1, Estrogen receptor (Mus musculus); experiment: Estrogenic activity in uterotrophic test in mice at 3 ug; assay type: functional; how it was run: as §1
[16] = biological target: T1, Estrogen receptor (Mus musculus); experiment: Estrogenic activity in uterotrophic test in mice at 300 ug; assay type: functional
How it was run: (§8)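 Immature (20-day-old) female NMRI mice, 14.5 ± 1.2 g, randomized into groups of 10. Given the test compound sc daily for 3 days in 0.1 mL olive oil. Uteri removed 24 h after the last injection; uterine weight taken as the read-out, means ± SD. Dose in μg.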

Rattus norvegicus [17] = species: Rattus norvegicus; experiment: Percent change in DMBA-induced hormone-dependent mammary carcinoma tumor area at 2.25 mg after 28 days; assay type: functional; how it was run: as §6
[18] = biological target: T1, Estrogen receptor (Mus musculus); experiment: Antiestrogenic activity in uterotrophic test in mice at 0 ug (experiment 1); assay type: functional; how it was run: as §5
[19] = biological target: T1, Estrogen receptor (Mus musculus); experiment: Inhibitory activity in mouse uterine weight test at 500 ug (experiment 2); assay type: functional; how it was run: as §3
[20] = biological target: T1, Estrogen receptor (Mus musculus); experiment: Estrogenic activity in uterotrophic test in mice at 800 ug (experiment 2); assay type: functional; how it was run: as §8
Rattus norvegicus [21] = species: Rattus norvegicus; experiment: Initial tumor number of DMBA-induced hormone-dependent mammary carcinoma in rats at 2 mg; assay type: functional; how it was run: as §6
[22] = biological target: T1, Estrogen receptor (Mus musculus); experiment: Inhibitory activity in mouse uterine weight test at 25 ug (experiment 2); assay type: functional; how it was run: as §4
[23] = biological target: T1, Estrogen receptor (Mus musculus); experiment: Inhibitory activity in mouse uterine weight test at 50 ug (experiment 2); assay type: functional; how it was run: as §4
Rattus norvegicus [24] = species: Rattus norvegicus; experiment: Percent change in DMBA-induced hormone-dependent mammary carcinoma tumor area at 2 mg after 28 days; assay type: functional; how it was run: as §6
Rattus norvegicus [25] = species: Rattus norvegicus; experiment: Complete remission of DMBA-induced hormone-dependent mammary carcinoma tumors in rats at 4 mg; assay type: functional; how it was run: as §2
Rattus norvegicus [26] = species: Rattus norvegicus; experiment: Progression of DMBA-induced hormone-dependent mammary carcinoma tumors in rats at 1 mg; assay type: functional
Rattus norvegicus [27] = species: Rattus norvegicus; experiment: Final number of DMBA-induced hormone-dependent mammary carcinoma tumors in rats at 2 mg; assay type: functional; how it was run: as §7
Mus musculus [28] = species: Mus musculus; experiment: Vaginal cornification test in mice at 2.5 ug; predominant cellular component leucocytes (diestrus); assay type: functional, organism-based
Rattus norvegicus [29] = species: Rattus norvegicus; experiment: Percent change in body weight DMBA-induced hormone-dependent mammary carcinoma tumors in rats at 2 mg for 7 days; assay type: functional
How it was run: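 Sprague-Dawley rats with DMBA-induced, hormone-dependent mammary adenocarcinoma; animals with at least one tumor over 140 mm² were grouped in tens. Dosed subcutaneously in mg/kg body weight: a single daily dose Monday to Thursday, doubled on Friday. Percent change in body weight was recorded over the test alongside tumor area and remission counts, with untreated controls.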

Rattus norvegicus [30] = species: Rattus norvegicus; experiment: Percent unchanged tumor size of DMBA-induced hormone-dependent mammary carcinoma tumors in rats at 4 mg; assay type: functional
Rattus norvegicus [31] = species: Rattus norvegicus; experiment: Progression of DMBA-induced hormone-dependent mammary carcinoma tumors in rats at 4 mg; assay type: functional
Rattus norvegicus [32] = species: Rattus norvegicus; experiment: Initial tumor number of DMBA-induced hormone-dependent mammary carcinoma in rats at 4 mg; assay type: functional; how it was run: as §6
Rattus norvegicus [33] = species: Rattus norvegicus; experiment: Percent change in body weight DMBA-induced hormone-dependent mammary carcinoma tumors in rats at 4 mg for 7 days; assay type: functional
[34] = biological target: T1, Estrogen receptor (Mus musculus); experiment: Antiestrogenic activity in uterotrophic test in mice at 500 ug (experiment 2); assay type: functional; how it was run: as §5
Mus musculus [35] = species: Mus musculus; experiment: Vaginal cornification test in mice at 25 ug; predominant cellular component leucocytes (diestrus); assay type: functional, organism-based
[36] = biological target: T1, Estrogen receptor (Mus musculus); experiment: Estrogenic activity in uterotrophic test in mice at 0.8 ug (experiment 1); assay type: functional; how it was run: as §1
Rattus norvegicus [37] = species: Rattus norvegicus; experiment: Final number of DMBA-induced hormone-dependent mammary carcinoma tumors in rats at 1 mg; assay type: functional; how it was run: as §7
[38] = biological target: T1, Estrogen receptor (Mus musculus); experiment: Inhibitory activity in mouse uterine weight test at 5 ug (experiment 1); assay type: functional; how it was run: as §4

T1 sequence (O08537 whole entry, looked up): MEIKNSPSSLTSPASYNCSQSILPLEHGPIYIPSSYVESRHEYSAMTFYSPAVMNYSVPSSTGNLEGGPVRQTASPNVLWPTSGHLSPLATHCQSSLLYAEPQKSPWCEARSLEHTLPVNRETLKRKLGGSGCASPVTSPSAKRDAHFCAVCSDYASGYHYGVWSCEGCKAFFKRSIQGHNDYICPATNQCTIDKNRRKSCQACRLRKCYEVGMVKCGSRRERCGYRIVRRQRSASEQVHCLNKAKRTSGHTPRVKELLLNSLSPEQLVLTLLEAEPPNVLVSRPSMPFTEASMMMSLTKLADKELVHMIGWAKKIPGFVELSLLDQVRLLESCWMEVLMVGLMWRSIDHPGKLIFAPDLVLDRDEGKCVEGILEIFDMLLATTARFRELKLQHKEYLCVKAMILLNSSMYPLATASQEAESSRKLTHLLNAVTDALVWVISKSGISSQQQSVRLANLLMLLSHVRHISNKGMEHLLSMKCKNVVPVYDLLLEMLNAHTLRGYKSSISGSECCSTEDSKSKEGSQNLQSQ
T1 sequence (P19785 whole entry, looked up): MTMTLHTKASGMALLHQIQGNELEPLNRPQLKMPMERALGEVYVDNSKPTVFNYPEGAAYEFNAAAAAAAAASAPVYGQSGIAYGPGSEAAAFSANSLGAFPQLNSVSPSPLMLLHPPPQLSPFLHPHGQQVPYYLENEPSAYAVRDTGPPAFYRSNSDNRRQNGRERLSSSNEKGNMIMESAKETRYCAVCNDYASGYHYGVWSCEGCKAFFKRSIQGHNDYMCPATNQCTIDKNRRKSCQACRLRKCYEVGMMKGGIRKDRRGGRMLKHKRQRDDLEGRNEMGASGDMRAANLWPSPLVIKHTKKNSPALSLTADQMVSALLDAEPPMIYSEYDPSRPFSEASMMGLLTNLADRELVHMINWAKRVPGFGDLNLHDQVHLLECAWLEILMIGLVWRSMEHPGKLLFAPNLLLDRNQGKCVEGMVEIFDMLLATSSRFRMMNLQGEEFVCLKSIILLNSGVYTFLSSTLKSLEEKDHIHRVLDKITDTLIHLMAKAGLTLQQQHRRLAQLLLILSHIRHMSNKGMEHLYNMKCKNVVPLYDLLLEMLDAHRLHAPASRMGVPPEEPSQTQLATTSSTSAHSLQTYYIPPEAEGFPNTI

SMILES: CCCC(c1cccc(O)c1)C(CCC)c1cccc(O)c1 (stereo not drawn)
- Tumors (Rattus norvegicus [1]): 9%
- Effect [2]: 28
- Tumors (Rattus norvegicus [3]): 90%
- inhibition [4]: 50%
- inhibition [5]: 5%
- Effect [6]: 23.9
- inhibition [7]: 43%
- Tumors (Rattus norvegicus [8]): 27%
- Tumors (Rattus norvegicus [9]): 36%
- Effect [10]: 25.9
- Change (Rattus norvegicus [11]): -24%
- Tumors (Rattus norvegicus [12]): 17%
- Tumors (Rattus norvegicus [13]): 54%
- No. of tumors (Rattus norvegicus [14]): 17
- Effect [15]: 13.6
- Effect [16]: 28.4
- Change (Rattus norvegicus [17]): 271%

SMILES: CCC(c1cccc(O)c1)C(CC)c1cccc(O)c1 (stereo in doubt; 20)
- Effect [18]: 12.5
- inhibition [19]: 40%
- Effect [20]: 30.8
- No. of tumors (Rattus norvegicus [21]): 30
- inhibition [22]: 48%
- inhibition [23]: 47%
- Change (Rattus norvegicus [24]): 11%
- Tumors (Rattus norvegicus [25]): 46%
- Tumors (Rattus norvegicus [26]): 29%
- No. of tumors (Rattus norvegicus [27]): 23
- Activity (Mus musculus [28]): inactive
- Change (Rattus norvegicus [29]): -1.5%
- Tumors (Rattus norvegicus [30]): 19%
- Tumors (Rattus norvegicus [31]): 10%
- No. of tumors (Rattus norvegicus [32]): 37
- Change (Rattus norvegicus [33]): -5.3%
- Effect [34]: 30.9
- Activity (Mus musculus [35]): inactive
- Effect [36]: 11.8
- No. of tumors (Rattus norvegicus [37]): 29
- inhibition [38]: 53%
